Measured values published in ChEMBL document CHEMBL5126601 (ACS Med Chem Lett, 2022).
Active and inactive are the calls of the source. The calls are words filed in the database; no cut-off is given here.

Experiments:
Adenosine receptor A2a [1] = biological target: T1, Adenosine receptor A2a (Homo sapiens, UniProt P29274); test: Binding affinity to human wild type adenosine A2A receptor expressed in Expi293F cells assessed as dissociation constant by surface plasmon resonance assay
Adenosine receptor A1 [2] = biological target: T2, Adenosine receptor A1 (Homo sapiens, UniProt P30542); test: Binding affinity to human wild type adenosine A1 receptor expressed in Expi293F cells assessed as dissociation constant by surface plasmon resonance assay
T2 sequence (P30542 whole entry): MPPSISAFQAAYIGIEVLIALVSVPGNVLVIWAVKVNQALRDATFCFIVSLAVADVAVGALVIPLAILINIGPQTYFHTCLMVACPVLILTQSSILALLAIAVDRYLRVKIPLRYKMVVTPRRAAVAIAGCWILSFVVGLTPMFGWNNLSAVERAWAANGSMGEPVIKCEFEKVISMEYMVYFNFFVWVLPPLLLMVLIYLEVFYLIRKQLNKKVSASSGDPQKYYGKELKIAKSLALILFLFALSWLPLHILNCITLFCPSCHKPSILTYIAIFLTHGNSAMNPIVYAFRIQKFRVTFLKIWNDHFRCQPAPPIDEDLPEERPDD

Adenosine receptor A2b = biological target: T3, Adenosine receptor A2b (Homo sapiens, UniProt P29275); test: Binding affinity to human wild type adenosine A2B receptor expressed in Expi293F cells assessed as dissociation constant by surface plasmon resonance assay
T3 sequence (P29275 whole entry): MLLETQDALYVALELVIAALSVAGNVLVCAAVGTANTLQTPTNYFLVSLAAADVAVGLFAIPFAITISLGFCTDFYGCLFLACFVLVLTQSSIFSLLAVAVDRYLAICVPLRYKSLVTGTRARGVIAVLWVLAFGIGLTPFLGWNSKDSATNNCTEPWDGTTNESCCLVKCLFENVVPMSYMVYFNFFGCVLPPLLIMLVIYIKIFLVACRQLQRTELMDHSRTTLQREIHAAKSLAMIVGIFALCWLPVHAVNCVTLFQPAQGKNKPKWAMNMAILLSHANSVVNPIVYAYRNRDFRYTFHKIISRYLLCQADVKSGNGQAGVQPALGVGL

Adenosine receptor A3 = biological target: T4, Adenosine receptor A3 (Homo sapiens, UniProt P0DMS8); test: (§1) Binding affinity to human wild type adenosine A3 receptor expressed in Expi293F cells assessed as dissociation constant by surface plasmon resonance assay
T4 sequence (P0DMS8 whole entry): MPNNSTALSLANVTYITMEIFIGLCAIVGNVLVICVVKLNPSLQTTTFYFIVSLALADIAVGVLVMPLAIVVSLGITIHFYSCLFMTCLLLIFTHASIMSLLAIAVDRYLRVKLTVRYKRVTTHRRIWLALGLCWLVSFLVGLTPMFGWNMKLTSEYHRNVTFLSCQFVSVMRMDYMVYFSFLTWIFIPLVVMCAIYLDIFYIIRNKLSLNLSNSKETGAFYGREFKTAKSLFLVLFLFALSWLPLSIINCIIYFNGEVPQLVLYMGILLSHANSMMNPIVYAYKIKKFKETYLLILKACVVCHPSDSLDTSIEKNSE

Adenosine receptor A2a [3] = biological target: T1, Adenosine receptor A2a; test: Antagonist activity at human adenosine A2A receptor expressed in HEK293T cells assessed as inhibition of EC20 concentration of NECA-induced cAMP accumulation at higher concentration by GloSensor cAMP accumulation assay; type: functional, cell-based; settings: filed as antagonist
Method in brief: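 HEK293T cells expressing A2A, GloSensor luciferase cAMP read-out; concentration–response curves run against EC20 NECA (3 nM). Data as % of maximum NECA response; mean ± SEM of at least three independent experiments in technical duplicate. Maximum tested concentration 0.63 mM where compound supply was limited; compounds also checked in cells lacking transfected A2A.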

HEK-293T = test: Effect on cAMP accumulation in HEK293T cells by GloSensor cAMP accumulation assay; type: functional, cell-based; settings: Homo sapiens
Method in brief: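 HEK293T cells transiently expressing the A2A receptor, with a GloSensor luciferase cAMP read-out. Compound concentration series were tested against NECA at EC80 (500 nM) or EC20 (3 nM), and for agonist activity alone. Cells lacking transfected A2A served as control. Responses are expressed as a percentage of the maximum NECA response, as mean ± SEM of at least three independent experiments in technical duplicate.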

Adenosine receptor A2a [4] = biological target: T1, Adenosine receptor A2a; test: Antagonist activity at human adenosine A2A receptor expressed in HEK293T cells assessed as inhibition of NECA-induced Gs short protein activation by TRUPATH assay; type: functional, cell-based
[5] = biological target: T5, Adenosine receptor A1 (Homo sapiens) (UniProt P30542); test: Binding affinity to human wild type adenosine A1 receptor expressed in Expi293F cells assessed as affinity off-rate by surface plasmon resonance assay
T5 sequence (whole entry): T2 sequence (P30542 whole entry)

[6] = biological target: T5, Adenosine receptor A1 (Homo sapiens); test: Binding affinity to human wild type adenosine A1 receptor expressed in Expi293F cells assessed as affinity on-rate by surface plasmon resonance assay
[7] = biological target: T6, Adenosine receptor A3 (Homo sapiens) (UniProt P0DMS8); test: Binding affinity to human wild type adenosine A3 receptor expressed in Expi293F cells assessed as affinity on-rate by surface plasmon resonance assay
T6 sequence (whole entry): T4 sequence (P0DMS8 whole entry)

[8] = biological target: T6, Adenosine receptor A3 (Homo sapiens); test: as §1
[9] = biological target: Glycogen synthase kinase-3 alpha (Homo sapiens, UniProt P49840); test: Inhibition of recombinant human GSKalpha
Chain of Glycogen synthase kinase-3 alpha (P49840 whole entry): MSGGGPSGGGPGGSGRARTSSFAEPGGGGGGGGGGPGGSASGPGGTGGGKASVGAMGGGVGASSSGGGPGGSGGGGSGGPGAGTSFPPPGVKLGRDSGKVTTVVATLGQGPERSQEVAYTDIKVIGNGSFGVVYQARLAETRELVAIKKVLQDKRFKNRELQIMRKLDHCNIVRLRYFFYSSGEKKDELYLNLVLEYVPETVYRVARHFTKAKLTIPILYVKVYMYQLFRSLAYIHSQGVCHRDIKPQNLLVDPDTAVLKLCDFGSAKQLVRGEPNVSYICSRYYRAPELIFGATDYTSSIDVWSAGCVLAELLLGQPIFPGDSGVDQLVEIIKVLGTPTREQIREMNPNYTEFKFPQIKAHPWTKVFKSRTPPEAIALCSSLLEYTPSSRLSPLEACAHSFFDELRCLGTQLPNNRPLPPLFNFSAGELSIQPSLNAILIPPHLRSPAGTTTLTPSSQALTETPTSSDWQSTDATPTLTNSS

Adenosine receptor A2a [10] = biological target: T1, Adenosine receptor A2a; test: Antagonist activity at human adenosine A2A receptor expressed in HEK293T cells assessed as inhibition of EC20 concentration of NECA-induced cAMP accumulation by measuring fold change in potency by GloSensor cAMP accumulation assay; type: functional, cell-based; settings: filed as antagonist
Adenosine receptor A1 [11] = biological target: T2, Adenosine receptor A1; test: Binding affinity to human wild type adenosine A1 receptor expressed in Expi293F cells assessed as affinity on-rate by surface plasmon resonance assay
Adenosine receptor A2a [12] = biological target: T1, Adenosine receptor A2a; test: Allosteric modulator activity at human adenosine A2A receptor expressed in HEK293T cells assessed as stimulation of NECA-induced cAMP accumulation by GloSensor cAMP accumulation assay; type: functional, cell-based; settings: filed as positive allosteric modulator
Method in brief: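 GloSensor cAMP accumulation in HEK293T cells transiently expressing A2A; compound tested for modulation of NECA-stimulated cAMP (EC80 and EC20 NECA), concentrations up to 30 μM. Data as % of maximum NECA response; mean ± SEM of three to four experiments in at least duplicate.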

T1 sequence (P29274 whole entry): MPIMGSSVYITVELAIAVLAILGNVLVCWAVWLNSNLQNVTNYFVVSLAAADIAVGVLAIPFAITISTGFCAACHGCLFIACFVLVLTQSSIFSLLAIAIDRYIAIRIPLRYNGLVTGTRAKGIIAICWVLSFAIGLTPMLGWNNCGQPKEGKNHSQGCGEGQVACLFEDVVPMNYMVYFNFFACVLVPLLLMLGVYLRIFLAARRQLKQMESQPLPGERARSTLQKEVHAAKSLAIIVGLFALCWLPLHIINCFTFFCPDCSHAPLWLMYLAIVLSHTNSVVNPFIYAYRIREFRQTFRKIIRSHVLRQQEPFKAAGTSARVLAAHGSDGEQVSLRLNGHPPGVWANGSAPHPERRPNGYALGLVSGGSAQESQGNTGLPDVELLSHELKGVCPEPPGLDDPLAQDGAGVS

SMILES | Kd (Adenosine receptor A2a [1]) | Kd (Adenosine receptor A1 [2]) | Kd (Adenosine receptor A2b) | Kd (Adenosine receptor A3) | also measured
CC(C)NC(=O)c1cc(-c2ccccc2)[nH]n1 | 49 µM | 70 µM | 196 µM | 80 µM | Activity (Adenosine receptor A2a [3]): Active
Cn1c(=O)[nH]c2ccccc2c1=O | 28.8 µM | 34.3 µM | 148 µM | 18.9 µM | –
CCNC(=O)[C@H]1O[C@@H](n2cnc3c(N)ncnc32)[C@H](O)[C@@H]1O | – | – | – | – | Activity (HEK-293T): Active
Nc1nncc(-c2ccc(Br)cc2)n1 | 50 µM | 1.1 µM | – | – | Activity (Adenosine receptor A2a [3]): Active
O=C(Nc1ccc2ccccc2n1)c1ccco1 | 40 µM | 59 µM | 123 µM | 56 µM | IC50 (Adenosine receptor A2a [4]): 0.166 µM
Nc1nc(-c2ccccc2)ns1 | 130 µM | 51.7 µM | 60.7 µM | 50.7 µM | –
COc1cc(/C=N/Nc2ncnc3c2cnn3-c2ccccc2)ccc1O | – | 1.21 µM | – | – | Activity (Adenosine receptor A2a [1]): Active; K [5]: 0.06 s⁻¹; K [6]: 5.33 10^4/M/s; Activity [7]: Active; Activity [8]: Active; IC50 [9]: 0.1 µM; Activity (Adenosine receptor A2a [10]): Active
Oc1ncnc2[nH]ncc12 [ALLOPURINOL] | 77 µM | – | – | – | –
O=C(Nc1ccccc1)Nc1ccccn1 | 50.9 µM | 41 µM | 43.3 µM | 52 µM | –
O=c1cc(NCc2ccccc2)nc2ccccn12 | 131 µM | 154 µM | 199 µM | 200 µM | –
O=C(NCc1ccccc1)c1ccc2nonc2c1 | 100 µM | 92 µM | 22 µM | 180 µM | –
O[C@H]1CC[C@H](Nc2nc(-c3ccccc3)nc3[nH]ccc23)CC1 | – | 0.00546 µM | – | – | K [5]: 0.0034 s⁻¹; K [6]: 6.27 10^5/M/s; ka (Adenosine receptor A1 [11]): 6.27 10^5/M/s
Nc1nsc(-c2ccc(Cl)cc2)n1 | 21.8 µM | 20.7 µM | 45 µM | 36.5 µM | Activity (Adenosine receptor A2a [12]): Active; Activity (Adenosine receptor A2a [10]): Active
